Consider 26 compounds from ChEMBL document CHEMBL4017529, “Rational Design of Selective Adenine-Based Scaffolds for Inactivation of Bacterial Histidine Kinases” (J Med Chem, 2017).

As a reminder, the inhibition is the relative decrease from the control value, in per cent. For orientation: IC50 means the concentration that inhibits the measured activity by half. A low value points to greater potency in that assay. A word on the ΔTm: it is the change in melting temperature against a reference sample.

For assay [1], the system named is Thermotoga maritima. Put plainly: Induction of Thermotoga maritima His-tagged HK853 expressed in Escherichia coli BL21(DE3)pLysS Rosetta aggregation at 100 uM after 30 mins by PAGE analysis. The essentials: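 Samples were run on 7.5% native-PAGE and silver stained. Aggregation was scored as loss of the dimeric HK853 band. NH125 served as positive aggregation control.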

Assay [2] concerns Thermotoga maritima. Kind of assay: Inhibition of ATPgammaS-BODIPY binding to Thermotoga maritima His-tagged HK853 expressed in Escherichia coli BL21(DE3)pLysS Rosetta at […] preincubated for 30 mins prior to ATPgammaS-BODIPY addition measured after 1 hr by […] SDS-PAGE analysis.
Assay [3] can be described thus: Inhibition of BODIPY-FL-ATPgammaS binding to Thermotoga maritima His-tagged HK853 expressed in Escherichia coli BL21(DE3)pLysS Rosetta preincubated for 30 mins followed by 1 hr incubation by SDS-PAGE in-gel fluorescence assay.
Assay [4] concerns the target T1, Heat shock protein HSP 90-alpha (Homo sapiens, UniProt P07900). Put plainly: Inhibition of full length human C-terminal His-tagged Hsp90 alpha expressed in Escherichia coli at […] by fluorescence polarization assay relative to control.
The nature of assay [5]: Selectivity ratio of IC50 for human full length C-terminal His-tagged Hsp90 alpha expressed in Escherichia coli to IC50 for Thermotoga maritima His-tagged HK853 expressed in Escherichia coli BL21(DE3)pLysS Rosetta.
Assay [6] relates to Thermotoga maritima. Kind of assay: Binding affinity to Thermotoga maritima His-tagged HK853 D411A mutant expressed in Escherichia coli BL21(DE3)pLysS Rosetta assessed as change in melting temperature at 1 mM by SYPRO orange dye based differential scanning fluorimetric analysis. On the technique in general: DSF heats the sample and reads unfolding from a dye or from intrinsic fluorescence.

In assay [7] the test system is Thermotoga maritima. Put plainly: Binding affinity to wild type Thermotoga maritima His-tagged HK853 expressed in Escherichia coli BL21(DE3)pLysS Rosetta assessed as change in melting temperature at 1 mM by SYPRO orange dye based differential scanning fluorimetric analysis. Summed up:
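Wild-type HK853 at 2–5 µM final in reaction buffer, with SYPRO orange at 5x final. Compound was added at 1 mM final from a 25 mM DMSO stock; the control got DMSO alone. Reactions were 25 µL, made up on ice. Melt ran 20–95 °C at 1 °C min⁻¹ with HEX-filter fluorescence. Tm came from the melt curves, and ΔTm was taken against the control.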

For assay [8], the system named is Thermotoga maritima. Put plainly: Induction of Thermotoga maritima His-tagged HK853 aggregation expressed in Escherichia coli BL21(DE3)pLysS Rosetta at >= […] after 30 mins by PAGE analysis.
The target in assay [9] is T1, Heat shock protein HSP 90-alpha. Put plainly: Inhibition of full length human C-terminal His-tagged Hsp90 alpha expressed in Escherichia coli by fluorescence polarization assay. (Fluorescence polarisation rises when a labelled molecule tumbles more slowly, as on binding a larger partner.)
For assay [10], the system named is Thermotoga maritima. Put plainly: Induction of Thermotoga maritima His-tagged HK853 expressed in Escherichia coli BL21(DE3)pLysS Rosetta aggregation at […] after 30 mins by PAGE analysis.

The source made the active and inactive calls. The calls are words filed in the database; no cut-off is given here. Some results are limits rather than exact numbers.

Take `FC(F)(F)c1cccnc1N1CCN(c2[nH]cnc3ncnc2-3)CC1`: the result in the assay with Thermotoga maritima [1] was Active.

`CC[C@@H](Nc1ncnc2nc[nH]c12)c1nc2cccc(F)c2c(=O)n1-c1ccccc1`: the inhibition result in the assay on Thermotoga maritima [2] was “inactive”.

The compound `Nc1ncnc2c1ncn2[C@@H]1O[C@H](COP(=O)(O)O)[C@@H](O)[C@H]1O` [ADENOSINE PHOSPHATE] registered a half-maximal inhibitory concentration (IC50) in [3] of 1030 µM.

For the compound `C=CCSc1ncnc2[nH]cnc12`, in the assay on Thermotoga maritima [1], the outcome was Active.

`Clc1c(CSc2ncnc3[nH]cnc23)ccc2c1OCO2`: in the assay on Thermotoga maritima [1], the outcome was Active.

For `C=CC(=O)N1CCC[C@H](n2nc(-c3ccc(Oc4ccccc4)cc3)c3c(N)ncnc32)C1`, the inhibition result in the assay with Thermotoga maritima [2] was “inactive”.

`CCCN(CCC)c1[nH]cnc2ncnc1-2` came in with an inhibition in assay [4] greater than 45%. Also, the Ratio IC50 in [5] fell in the range of 10 to 2000. Further, the ΔTm is less than 2 °C in the assay with Thermotoga maritima [6] and 10 °C with Thermotoga maritima [7].

As to `COc1ccc(OC)c(NC(=O)CSc2ncnc3[nH]cnc23)c1`, in the assay on Thermotoga maritima [1], the outcome was Active.

For `Cc1ccccc1OCn1cnc2c(N)ncnc21`, the outcome in the assay on Thermotoga maritima [1] was Active.

Take `c1ccc(N2CCN(c3ncnc4[nH]cnc34)CC2)nc1`: the result in the assay with Thermotoga maritima [1] was Active.

Take `CC1CCN(c2ncnc3[nH]cnc23)CC1`: the result in the assay with Thermotoga maritima [1] was Active.

In assay [3], `Nc1ncnc2c1ncn2[C@@H]1O[C@H](COP(=O)(O)OP(=O)(O)OP(=O)(O)O)[C@@H](O)[C@H]1O` [ADENOSINE TRIPHOSPHATE] had an IC50 of 27 µM.

Compound `c1ccc(CCNc2ncnc3[nH]cnc23)cc1` yielded an inhibition in assay [4] greater than 45%.

As for `Nc1nc(Cl)nc2c1ncn2[C@@H]1O[C@H](CO)[C@@H](O)[C@H]1O`, the inhibition in [4] was greater than 45%.

On to `Clc1ccccc1CSc1ncnc2[nH]cnc12`, for which, in the assay with Thermotoga maritima [1], the outcome was Active.

Consider `c1ccc(CSc2ncnc3[nH]cnc23)cc1`, for which the outcome in the assay with Thermotoga maritima [1] was Active.

`Nc1ncnc2c1ncn2CCN1CCOCC1`: in the assay on Thermotoga maritima [1], the outcome was Active.

With `Brc1cccc(CSc2ncnc3[nH]cnc23)c1`, the result in the assay with Thermotoga maritima [1] was Active.

Take `Nc1ncnc2c1ncn2[C@@H]1O[C@H](COP(=O)(O)OP(=O)(O)O)[C@@H](O)[C@H]1O` [ADENOSINE DIPHOSPHATE]: the ΔTm in the assay on Thermotoga maritima [6] was less than 2 °C; in the assay on Thermotoga maritima [7], 10 °C. The IC50 in assay [3] came out at 2.4 µM.

Consider `CC1CC(Nc2ncnc3[nH]cnc23)CC(C)(C)C1` (centres undefined), for which, in assay [5], the Ratio IC50 lay in the range of 10 to 2000.

With `c1ccc(Nc2ncnc3[nH]cnc23)cc1`, the outcome in the assay on Thermotoga maritima [8] was inactive.

As for `Cn1cnc2c(N)nc(Cl)nc21`, the inhibition in [4] is greater than 45%. The half-inhibitory concentration (IC50) in assay [9] was greater than 1250 µM. For the same compound, the Ratio IC50 in assay [5] was in the range of 10 to 2000. Also, the result in the assay on Thermotoga maritima [10] was inactive.

Turning to `Clc1ccc(CSc2[nH]cnc3ncnc2-3)cc1`, in the assay with Thermotoga maritima [1], the result was Active.

As to `COc1ccccc1N1CCN(c2[nH]cnc3ncnc2-3)CC1`, the outcome in the assay with Thermotoga maritima [1] was Active.

Regarding `Brc1ccc(CSc2[nH]cnc3ncnc2-3)cc1`, in the assay on Thermotoga maritima [1], the result was Active.

As for `NS(=O)(=O)c1ccc(CCNc2ncnc3[nH]cnc23)cc1`, in the assay with Thermotoga maritima [1], the outcome was Active.
